Source: ChEMBL document CHEMBL5579848, “Isothiocyanate-Corticosteroid Conjugates against asthma: Unity makes strength” (Eur J Med Chem, 2024)
≈ marks a conversion by molar mass, not a printed value. Calls of active or inactive are those of the source. The rule behind the calls is not given here.

Legend:
RBL-2H3 [1] = assay: Inhibition of mast cell degranulation in DNP-HSA antigen sensitized rat RBL-2H3 cells assessed as reduction in beta-hexoaminosidase release at 100 uM preincubated for 5 mins followed by DNP addition and measured after 1 hr by multiplate reader; type: functional, cell-based; conditions: time 65.0 min
Procedure, shortened: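 RBL-2H3 cells (72×10^3/well) were sensitized overnight with anti-DNP IgE 0.50 µg/ml, then moved to phenol-free DMEM with 1 mg/ml BSA. Cells were preincubated 5 min at 37 °C with 0.1 % DMSO, cromolyn 1 mM or compound 100 μM, then challenged with DNP-HSA 10 ng/ml. After 1 h, supernatant was incubated 1 h with 1.4 mM p-nitrophenyl-N-acetyl-β-D-glucosaminide (citrate pH 4.2), stopped with Trizma pH 9.4, and read at 405 nm.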

[2] = Half life in simulated gastric fluid at pH 1.2 in absence of pepsin at 100 uM incubated at 37 degreeC up to 24 hrs by UPHLC analysis; type: ADME; conditions: simulated gastric fluid without pepsin
Procedure, shortened: (§1)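 A 10 mM DMSO stock was diluted to 100 μM in PBS (pH 7.4, 50 mM) or pepsin-free SGF (pH 1.2) and held at 37 ± 0.5 °C for 24 h. Timed aliquots were quantified by reverse-phase UHPLC-DAD against calibration curves (1.56–100 ppm), tracking the parent compound plus aminoacetate and corticosteroid metabolites. Pseudo-first-order t1/2 was calculated; n = 3.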

[3] = Half life in PBS at pH 7.4 at 100 uM incubated at 37 degreeC up to 24 hrs by UPHLC analysis; type: ADME; procedure, shortened: as §1
Albumin [4] = molecular target: T1, Albumin (Bos taurus, UniProt P02769); assay: Half life in 3% bovine serum albumin at 200 uM incubated up to 4 hrs by UHPLC analysis; type: ADME; conditions: cattle, 3% bovine serum albumin solution
T1 sequence (P02769 whole entry): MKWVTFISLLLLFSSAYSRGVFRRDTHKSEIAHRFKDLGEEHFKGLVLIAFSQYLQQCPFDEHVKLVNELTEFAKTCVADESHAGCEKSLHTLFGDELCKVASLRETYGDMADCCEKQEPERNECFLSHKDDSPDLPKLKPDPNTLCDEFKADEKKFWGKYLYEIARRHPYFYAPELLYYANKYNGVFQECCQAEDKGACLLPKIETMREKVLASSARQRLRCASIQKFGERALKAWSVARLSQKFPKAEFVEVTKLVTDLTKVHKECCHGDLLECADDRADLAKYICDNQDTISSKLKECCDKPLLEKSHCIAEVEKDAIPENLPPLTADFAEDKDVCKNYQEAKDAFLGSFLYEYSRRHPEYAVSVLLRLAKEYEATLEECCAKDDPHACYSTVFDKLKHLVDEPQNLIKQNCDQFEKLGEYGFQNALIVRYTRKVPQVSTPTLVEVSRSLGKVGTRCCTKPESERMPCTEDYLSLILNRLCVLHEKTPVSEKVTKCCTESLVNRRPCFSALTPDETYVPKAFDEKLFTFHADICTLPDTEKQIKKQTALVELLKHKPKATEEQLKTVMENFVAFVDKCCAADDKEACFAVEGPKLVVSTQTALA
Procedure, shortened: (§2)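 A 10 mM DMSO stock was diluted to 200 μM in 3 % BSA in PBS and incubated at 37 ± 0.5 °C for up to 4 h. Timed samples were deproteinized with an equal volume of acetonitrile/0.1 % TFA, centrifuged, filtered and quantified by UHPLC. Results are given as pseudo-first-order t1/2 or % parent remaining at 10 min; n ≥ 3.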

[5] = Solubility of compound in simulated gastric fluid at pH 1.2 in absence of pepsin at 5 mg incubated at 25 degreeC for 6 hrs by UHPLC analysis; type: ADME; conditions: simulated gastric fluid without pepsin
Procedure, shortened: (§3)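 Solid compound (5 mg) was shaken in 1 mL water, PBS (pH 7.4, 50 mM) or pepsin-free SGF (pH 1.2) for 6 h at 25 °C. Suspensions were filtered (0.45 μm) and the filtrate quantified by UHPLC, reported in mg/L; triplicate, mean values.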

[6] = Solubility of compound in PBS at pH 7.4 at 5 mg incubated at 25 degreeC for 6 hrs by UHPLC analysis; type: physicochemical; procedure, shortened: as §3
[7] = Solubility of compound in water at 5 mg incubated at 25 degreeC for 6 hrs by UHPLC analysis; type: physicochemical; procedure, shortened: as §3
[8] = Induction of H2S release in PBS at pH 7.4 at 100 uM measured after 30 mins by free radical analyzer; type: physicochemical; conditions: buffer, pH 7.4, 0.5 h
Procedure, shortened: (§4)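 An H2S-selective mini-electrode was equilibrated in PBS pH 7.4, and compound was added to 100 μM final (1 % DMSO). Amperometric current was recorded for 30 min, with or without L-cysteine 4 mM added 10 min before. Current was converted to H2S using NaHS calibration (1–10 µM, pH 4.0); mean ± SEM.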

[9] = Induction of H2S release in PBS at pH 7.4 at 100 uM pretreated with L-Cys for 10 mins followed by compound addition and measured after 30 mins by free radical analyzer; type: physicochemical; conditions: buffer, pH 7.4, 0.5 h; procedure, shortened: as §4
RBL-2H3 [10] = assay: Cytotoxicity against rat RBL-2H3 cells assessed as reduction cell viability at 100 uM after 24 hrs by WST assay; type: toxicity, cell-based; conditions: rbl-2h3, 24 h
Procedure, shortened: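 RBL-2H3 cells were grown in MEM with 10 % FBS, 10^4 cells/well, and attached for 24 h. They were then exposed 24 h to 100 μM compound (final) or 0.1 % DMSO. WST-1 (1:10) was added for 60 min at 37 °C and absorbance read at 450 nm. Viability is expressed as % of vehicle; mean ± SEM.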

Mus musculus [11] = assay: Anti-asthmatic activity in OVA-induced ip dosed female BALB/c mouse model assessed as inhibition of bronchial hyperreactivity administered 30 min prior to every ovalbumin challenge on day 0 and 7 and measured after 21 days by isometric force transducer analysis; type: functional, organism-based; conditions: dose 1-2 mg/kg, time 21.0 day
Procedure, shortened: (§5)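 Female BALB/c mice (20 g, 8 weeks) sensitized s.c. with 100 μg ovalbumin adsorbed to 13.3 mg aluminum hydroxide gel (0.4 ml) on days 0 and 7; saline controls. Test agent (1–2 mg/kg, or equimolar 3,51 × 10^-6 mol) or vehicle given ip 30 min before each OVA dose. Killed day 21 by enflurane overdose; lungs, bronchi, blood collected.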

Mus musculus [12] = assay: Anti-asthmatic activity in OVA-induced female BALB/c mouse model assessed as reduction in alpha-SMA positive muscle layers at 1 to 2 mg/kg, ip for 30 min before every ovalbumin challenge on day 0 and 7 and measured after 21 days by immunohistochemical staining based microscopic analysis; type: functional, organism-based; conditions: dose 1-2 mg/kg, time 21.0 day; procedure, shortened: as §5
Mus musculus [13] = assay: Anti-asthmatic activity in OVA-induced female BALB/c mouse model assessed as reduction in cell infiltration at 1 mg/kg, ip for 30 min before every ovalbumin challenge on day 0 and 7 and measured after 21 days by H and E staining based microscopic analysis; type: functional, organism-based; conditions: time 21.0 day; procedure, shortened: as §5
Mus musculus [14] = assay: Anti-asthmatic activity in OVA-induced female BALB/c mouse model assessed as reduction in thickening of airway smooth muscle layer at 1 mg/kg, ip for 30 min before every ovalbumin challenge on day 0 and 7 and measured after 21 days by H and E staining based microscopic analysis; type: functional, organism-based; conditions: time 21.0 day; procedure, shortened: as §5
Mus musculus [15] = assay: Anti-asthmatic activity in OVA-induced female BALB/c mouse model assessed as reduction in detachment of the lamina propria at 1 mg/kg, ip for 30 min before every ovalbumin challenge on day 0 and 7 and measured after 21 days by H and E staining based microscopic analysis; type: functional, organism-based; conditions: time 21.0 day; procedure, shortened: as §5
Mus musculus [16] = assay: Anti-asthmatic activity in OVA-induced female BALB/c mouse model assessed as reduction in cell infiltration at 2 mg/kg, ip for 30 min before every ovalbumin challenge on day 0 and 7 and measured after 21 days by H and E staining based microscopic analysis; type: functional, organism-based; conditions: time 21.0 day; procedure, shortened: as §5
Mus musculus [17] = assay: Anti-asthmatic activity in OVA-induced female BALB/c mouse model assessed as reduction in thickening of airway smooth muscle layer at 2 mg/kg, ip for 30 min before every ovalbumin challenge on day 0 and 7 and measured after 21 days by H and E staining based microscopic analysis; type: functional, organism-based; conditions: time 21.0 day; procedure, shortened: as §5
Mus musculus [18] = assay: Anti-asthmatic activity in OVA-induced female BALB/c mouse model assessed as reduction in detachment of the lamina propria at 2 mg/kg, ip for 30 min before every ovalbumin challenge on day 0 and 7 and measured after 21 days by H and E staining based microscopic analysis; type: functional, organism-based; conditions: time 21.0 day; procedure, shortened: as §5
Mus musculus [19] = assay: Anti-asthmatic activity in OVA-induced female BALB/c mouse model assessed as reduction in IgE level in plasma at 2 mg/kg, ip for 30 min before every ovalbumin challenge on day 0 and 7 and measured after 21 days by ELISA; type: functional, organism-based; conditions: time 21.0 day; procedure, shortened: as §5
Mus musculus [20] = assay: Anti-asthmatic activity in OVA-induced ip dosed female BALB/c mouse model assessed as reduction in pulmonary IL-13 level administered for 30 min before every ovalbumin challenge on day 0 and 7 and measured after 21 days by ELISA; type: functional, organism-based; conditions: dose 1-2 mg/kg, time 21.0 day; procedure, shortened: as §5
Mus musculus [21] = assay: Anti-asthmatic activity in OVA-induced female BALB/c mouse model assessed as reduction in alpha-SMA positive muscle layers at 3.512 x 10^-6M, ip for 30 min before every ovalbumin challenge on day 0 and 7 and measured after 21 days by immunohistochemical staining based microscopic analysis; type: functional, organism-based; conditions: dose 3.512 10^-6M, time 21.0 day; procedure, shortened: as §5
Mus musculus [22] = assay: Anti-asthmatic activity in OVA-induced female BALB/c mouse model assessed as restoration of structure of alveolar septa at 3.512 x 10^-6M, ip for 30 min before every ovalbumin challenge on day 0 and 7 and measured after 21 days by H and E staining based microscopic analysis; type: functional, organism-based; conditions: dose 3.512 10^-6M, time 21.0 day; procedure, shortened: as §5
Mus musculus [23] = assay: Anti-asthmatic activity in OVA-induced female BALB/c mouse model assessed as restoration of structure of bronchial epithelium at 3.512 x 10^-6M, ip for 30 min before every ovalbumin challenge on day 0 and 7 and measured after 21 days by H and E staining based microscopic analysis; type: functional, organism-based; conditions: dose 3.512 10^-6M, time 21.0 day; procedure, shortened: as §5
Mus musculus [24] = assay: Anti-asthmatic activity in OVA-induced female BALB/c mouse model assessed as restoration of structure of airway smooth muscle at 3.512 x 10^-6M, ip for 30 min before every ovalbumin challenge on day 0 and 7 and measured after 21 days by H and E staining based microscopic analysis; type: functional, organism-based; conditions: dose 3.512 10^-6M, time 21.0 day; procedure, shortened: as §5
Mus musculus [25] = assay: Anti-asthmatic activity in OVA-induced female BALB/c mouse model assessed as inhibition of bronchial hyperreactivity at 3.512 x 10^-6M, ip for 30 min before every ovalbumin challenge on day 0 and 7 and measured after 21 days by isometric force transducer analysis; type: functional, organism-based; conditions: dose 3.512 10^-6M, time 21.0 day; procedure, shortened: as §5
Mus musculus [26] = assay: Anti-asthmatic activity in OVA-induced female BALB/c mouse model assessed as reduction in lung damage at 3.512 x 10^-6M, ip for 30 min before every ovalbumin challenge on day 0 and 7 and measured after 21 days by H and E staining based microscopic analysis; type: functional, organism-based; conditions: dose 3.512 10^-6M, time 21.0 day; procedure, shortened: as §5
Mus musculus [27] = assay: Anti-asthmatic activity in OVA-induced female BALB/c mouse model assessed as reduction in IgE level in plasma at 3.512 x 10^-6M, ip for 30 min before every ovalbumin challenge on day 0 and 7 and measured after 21 days by ELISA; type: functional, organism-based; conditions: dose 3.512 10^-6M, time 21.0 day; procedure, shortened: as §5
Mus musculus [28] = assay: Anti-asthmatic activity in OVA-induced female BALB/c mouse model assessed as reduction in pulmonary IL-13 level at 3.512 x 10^-6M, ip for 30 min before every ovalbumin challenge on day 0 and 7 and measured after 21 days by ELISA; type: functional, organism-based; conditions: dose 3.512 10^-6M, time 21.0 day; procedure, shortened: as §5
Albumin [29] = molecular target: T1, Albumin; assay: Stability in 3% bovine serum albumin assessed as parent compound remaining at 200 uM incubated at 37 degreeC for 10 mins by UHPLC analysis; type: ADME; conditions: cattle, 3% bovine serum albumin solution, read-out: Stability; procedure, shortened: as §2

Row | Compound | inhibition (RBL-2H3 [1]) | half-life at 100 µM [2] | half-life at 100 µM [3] | solubility at 6 h [5] | solubility at 6 h [6] | solubility at 6 h [7] | Activity [8] | Activity [9] | Activity (RBL-2H3 [10]) | other results
1 | C[C@@H]1C[C@H]2[C@@H]3CCC4=CC(=O)C=C[C@]4(C)[C@@]3(F)[C@@H](O)C[C@]2(C)[C@@]1(O)C(=O)COC(=O)CN | Active | – | – | – | – | – | – | – | – | –
2 | C[C@]12C=CC(=O)C=C1CC[C@@H]1[C@@H]2[C@@H](O)C[C@@]2(C)[C@H]1C[C@H]1O[C@@H](C3CCCCC3)O[C@]12C(=O)COC(=O)CN=C=S | Active | > 24 h | > 24 h | < 0.1 µg/mL | 0.25 µg/mL (≈ 0.439 µM) | 0.55 µg/mL (≈ 0.965 µM) | ~ 2 uM | ~ 2 uM | Non-Toxic | half-life at 200 µM (Albumin [4]): 1.4 h; inhibition (Mus musculus [11]): Dose-Dependent Effect; Activity (Mus musculus [12]): Active; Activity (Mus musculus [13]): inactive; Activity (Mus musculus [14]): inactive; Activity (Mus musculus [15]): inactive; Activity (Mus musculus [16]): Active; Activity (Mus musculus [17]): Active; Activity (Mus musculus [18]): Active; Activity (Mus musculus [19]): Active; Activity (Mus musculus [20]): Dose-Dependent Effect; Activity (Mus musculus [21]): Active; Activity (Mus musculus [22]): Active; Activity (Mus musculus [23]): Active; Activity (Mus musculus [24]): Active
3 | C[C@]12C=CC(=O)C=C1CC[C@@H]1[C@@H]2[C@@H](O)C[C@@]2(C)[C@H]1C[C@H]1O[C@@H](C3CCCCC3)O[C@]12C(=O)COC(=O)CN | Active | – | – | – | – | – | – | – | – | Activity (Mus musculus [25]): inactive; Activity (Mus musculus [26]): inactive; Activity (Mus musculus [27]): Active; Activity (Mus musculus [28]): inactive
4 | [Na+].[SH-] [SODIUM HYDROSULFIDE] | – | – | – | – | – | – | <= 20 uM | <= 20 uM | – | –
5 | CCCC1O[C@@H]2C[C@H]3[C@@H]4CCC5=CC(=O)C=C[C@]5(C)[C@H]4[C@@H](O)C[C@]3(C)[C@]2(C(=O)COC(=O)CN=C=S)O1 (some centres not stated) | Active | > 24 h | > 24 h | < 0.1 µg/mL | < 0.1 µg/mL | < 0.1 µg/mL | ~ 2 uM | ~ 2 uM | Non-Toxic | remaining at 10 min, 200 µM (Albumin [29]): 23%
